We go through two molecules from ChEMBL document CHEMBL4033777, “Next-Generation Hypoxic Cell Radiosensitizers: Nitroimidazole Alkylsulfonamides” (J Med Chem, 2018).

Where only a bound is given, the exact number is not on record here.

Series [1] has as its system HCT-116. Description: Cytotoxicity against human HCT116 cells at anoxic IC50 incubated for 1 hr at 21 degC by clonogenic survival assay. The following applies: hct-116, 1 h.
The subject of series [2] is Plasma. Description: Cmax in plasma of NIH-III mouse xenografted with human HCT116 cells at 1.24 mmol/kg, iv administered as single dose by HPLC analysis. In kind it is ADME, organism-based. On the set-up: dose 1.24 mmol/kg, route intravenous. The settings on record: in vivo. In outline:
(§1)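 Female NIH-III mice bearing subcutaneous HCT116 xenografts (10^6 cells inoculated). At ca. 300 mm3 tumor size, a single i.v. dose was given at the MAD or 75% of the MTD. Vehicle was 0.9% saline with 1% DMSO, or saline with 2 molar equivalents NaHCO3 for phosphate prodrugs. Plasma and tumor were sampled at multiple times by cardiac puncture and excision, assayed by HPLC, and analysed noncompartmentally.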

In series [3] the test system is HCT-116. Description: Hypoxia radiosensitization activity in human HCT116 cells assessed as survival ratio by measuring ratio of cell survival with radiation in absence to presence of compound at 9.8 mM preincubated for 1 hr followed by 6 to 29 Gy irradiation measured after 10 days by methylene blue staining-based cell counting method. The series is classed as functional.

Series [4] is described as follows: Electrophilicity of the compound in pH 7 phosphate buffer assessed as one-electron reduction potential. In outline: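 The one-electron reduction potential was set by pulse radiolysis equilibria at pH 7.0 (2.5 mM phosphate), established within 20 µs against benzylviologen, methylviologen or triquat. ΔE came from equilibrium constants via the Nernst equation, at three concentration ratios and 22 ± 2 °C.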

The subject of series [5] is HCT-116. Put plainly: Hypoxia radiosensitization activity in human HCT116 cells assessed as survival ratio by measuring ratio of cell survival with 15 Gy radiation in absence to presence of compound at anoxic IC50 preincubated for 1 hr followed by 15 Gy irradiation measured after 10 days by methylene blue staining-based cell counting method. In kind it is functional. The gist of the method:
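Anoxic HCT116 cells were seeded at 10^5/well and treated at the anoxic IC50 concentration for 1 h at room temperature. They were irradiated with 15 Gy (60Co, ~2 Gy/min) in a sealed steel box, then plated clonogenically. Colonies of >50 cells were counted […]. SR15 = survival with radiation / survival with drug + radiation.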

The nature of series [6]: Solubility of the compound in alphaMEM containing 5% FCS and 1% DMSO by HPLC analysis. The series is classed as physicochemical. In outline:
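Saturated drug solutions were incubated at 37 °C in αMEM with 5% FCS and 1% DMSO. Dissolved drug was quantified by HPLC.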

Series [7] deals with HCT-116. Put plainly: In vivo hypoxia radiosensitization activity in human HCT116 cells xenografted in NIH-III mouse assessed as survival ratio by measuring ratio of cell survival with 12.5 Gy radiation in absence to presence of compound at 1.24 mmol/kg, iv pretreated as single dose for 10 mins followed by irradiation measured after 18 hrs by excision assay. In kind it is functional.

Series [8] can be described thus: Tmax in plasma of NIH-III mouse xenografted with human HCT116 cells at 1.24 mmol/kg, iv administered as single dose by HPLC analysis. In kind it is ADME, organism-based. The gist of the method:
(§2)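 Female NIH-III mice bearing subcutaneous HCT116 tumors (10^6 cells; ~300 mm3) got a single i.v. dose at the MAD or 75% of the MTD. Vehicle was saline with 1% DMSO, or saline with 2 equivalents of NaHCO3 for the phosphates. Plasma and tumor were sampled at multiple times by cardiac puncture and excision, drug was measured by HPLC, and Tmax came from noncompartmental analysis.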

In series [9] the test system is HCT-116. Description: Hypoxia radiosensitization activity in human HCT116 cells assessed as survival ratio by measuring ratio of cell survival with radiation in absence to presence of compound at 9.8 mM preincubated for 1 hr followed by 6 to 29 Gy irradiation measured after 10 days by methylene blue staining-based cell counting method relative to misonidazole. In kind it is functional.

Series [10] in a line: Tmax in tumor of NIH-III mouse xenografted with human HCT116 cells at 1.24 mmol/kg, iv administered as single dose by HPLC analysis. In kind it is ADME, organism-based, Neoplasm. The following applies: 0.93 mmol/kg, in the assay text read “0.93 mmol/kg” for “1.24 mmol/kg”. The gist of the method:
as §2

The subject of series [11] is HCT-116. Description: Cytotoxicity against human HCT116 cells incubated for 4 hrs under anaerobic condition measured after 5 days by sulforhodamine B assay. The series is classed as functional, cell-based. The gist of the method:
(§3)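 STR-authenticated, mycoplasma-free HCT116 cells in αMEM + 5% FCS were seeded at 700 cells/well and allowed 2 h to attach. Drug was added from DMSO stocks (<1% DMSO) in serial 3-fold dilutions for 4 h, oxic or anoxic (Pd-catalyst anaerobic chamber, medium pre-equilibrated ≥3 days). After washing, cells regrew for 5 days before SRB staining and IC50 determination.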

The subject of series [12] is HCT-116. Put plainly: Hypoxic cytotoxicity ratio of IC50 for human HCT116 cells under oxic condition to IC50 for human HCT116 cells under anoxic condition. The gist of the method: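 HCT116 cells, 700 per well and attached 2 h, got a 4 h exposure to 3-fold serial dilutions (<1% DMSO) under air or in a Pd-catalyst anaerobic chamber with pre-equilibrated medium. Cells were washed, regrown 5 days, and stained with sulforhodamine B to give IC50. HCR = oxic IC50 / anoxic IC50.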

Series [13] in a line: Toxicity in NIH-III mouse at 10 ml/kg, iv. The following applies: in vivo. The gist of the method: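 MTD was the highest dose without drug-related deaths, >15% body-weight loss or severe morbidity. MAD was the maximum dose soluble in the injection volume. Vehicle was 0.9% saline with 1% DMSO, or for phosphate prodrugs saline with 2 molar equivalents of NaHCO3.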
In series [14] the test system is HCT-116. Description: Hypoxia radiosensitization activity in human HCT116 cells assessed as sensitizer enhancement ratio by measuring ratio of radiation dose for 1% survival in absence to presence of compound at 9.8 mM preincubated for 1 hr followed by irradiation measured after 10 days by methylene blue staining-based cell counting method relative to misonidazole. The series is classed as functional.

The subject of series [15] is Mus musculus. Description: Toxicity in NIH-III mouse xenografted with human HCT116 cells assessed as change in body weight with 12.5 Gy radiation at 0.93 mmol/kg, iv administered as single dose. The settings on record: in vivo.
Series [16] deals with HCT-116. Put plainly: Hypoxia radiosensitization activity in human HCT116 cells assessed as sensitizer enhancement ratio by measuring ratio of radiation dose for 1% survival in absence to presence of compound at 9.8 mM preincubated for 1 hr followed by irradiation measured after 10 days by methylene blue staining-based cell counting method. The series is classed as functional.

Series [17] can be described thus: Cmax in tumor of NIH-III mouse xenografted with human HCT116 cells at 1.24 mmol/kg, iv administered as single dose by HPLC analysis. In kind it is ADME, organism-based, Neoplasm. On the set-up: dose 1.24 mmol/kg, route intravenous. The settings on record: in vivo. In outline: as §1
Series [18] relates to HCT-116. Description: In vivo hypoxia radiosensitization activity in human HCT116 cells xenografted in NIH-III mouse assessed as survival ratio by measuring ratio of cell survival with 12.5 Gy radiation in absence to presence of compound at 0.6 mmol/kg, iv pretreated as single dose for 10 mins followed by irradiation measured after 18 hrs by excision assay. In kind it is functional.

In series [19] the test system is Plasma. Put plainly: Cmax in plasma of NIH-III mouse xenografted with human HCT116 cells at 0.60 mmol/kg, iv administered as single dose by HPLC analysis. On the set-up: dose 0.6 mmol/kg, route intravenous. The following applies: in vivo. In kind it is ADME, organism-based. The gist of the method: as §1
A short description of series [20]: Tmax in tumor of NIH-III mouse xenografted with human HCT116 cells at 0.60 mmol/kg, iv administered as single dose by HPLC analysis. In kind it is ADME, organism-based, Neoplasm. The settings on record: 0.6 mmol/kg. In outline:
as §2

A short description of series [21]: Tmax in plasma of NIH-III mouse xenografted with human HCT116 cells at 0.60 mmol/kg, iv administered as single dose by HPLC analysis. In kind it is ADME, organism-based. The following applies: 0.6 mmol/kg. In outline:
as §2

In series [22] the test system is HCT-116. Put plainly: Hypoxia radiosensitization activity in human HCT116 cells assessed as survival ratio by measuring ratio of cell survival with radiation in absence to presence of compound at 0.11 mM preincubated for 1 hr followed by 6 to 29 Gy irradiation measured after 10 days by methylene blue staining-based cell counting method. In kind it is functional.

The test system of series [23] is HCT-116. Description: Hypoxia radiosensitization activity in human HCT116 cells assessed as survival ratio by measuring ratio of cell survival with radiation in absence to presence of compound at 0.11 mM preincubated for 1 hr followed by 6 to 29 Gy irradiation measured after 10 days by methylene blue staining-based cell counting method relative to misonidazole. The series is classed as functional.

A short description of series [24]: Cmax in tumor of NIH-III mouse xenografted with human HCT116 cells at 0.60 mmol/kg, iv administered as single dose by HPLC analysis. The series is classed as ADME, organism-based, Neoplasm. On the set-up: dose 0.6 mmol/kg, route intravenous. The settings on record: in vivo. In outline:
as §1

Series [25] relates to HCT-116. Put plainly: Cytotoxicity against human HCT116 cells incubated for 4 hrs under aerobic condition measured after 5 days by sulforhodamine B assay. The series is classed as cell-based. The gist of the method: as §3
In series [26] the test system is Mus musculus. Put plainly: Drug level in NIH-III mouse assessed as maximum achievable dose at 10 ml/kg, iv. In kind it is ADME. The settings on record: in vivo. In outline: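 Non-tumor-bearing female NIH-III mice (~20 g) received freshly prepared solutions i.v. at 10 mL/kg in 0.9% saline with 1% DMSO, or saline with 2 molar equivalents NaHCO3 for phosphate prodrugs. MAD was the maximum dose that dissolved in the injection volume.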

For `O=[N+]([O-])c1cncn1CCN1CCOCC1` [NIMORAZOLE], the Activity result in the series with HCT-116 [1] is “Non-Toxic”; in series [4], -457 mV; in the series on Mus musculus [15], “Non-Toxic”. Moreover, the peak concentration (Cmax) in the series with Plasma [2] was 1210 µM; in series [17], 91 µM. The Ratio is reported as 44.9 in the series with HCT-116 [3], 37 in the series with HCT-116 [5], 4 in the series with HCT-116 [7] and 1.8 with HCT-116 [16]. Besides, the solubility in series [6] is > 100 mM. In addition, the Tmax was 5 min in series [8] and 10 min in [10]. The results for the “fold change (FC)” value in the series on HCT-116 [9] and in the series with HCT-116 [14] were 7.28 and 1.27, respectively. Besides, the IC50 in the series with HCT-116 [11] came to 9.8 mM. Moreover, the “Ratio IC50” value with HCT-116 [12] was found to be 0.8. Moreover, the MTD in series [13] came out at 1240 µmol/kg.

Regarding `O=[N+]([O-])c1nccn1CS(=O)(=O)NCCO`, the results for the Ratio with HCT-116 [18] and in the series on HCT-116 [22] were 2.4 and 1.8, respectively. Also, the Cmax in the series on Plasma [19] turned out to be 570 µM; in series [24], 94 µM. Moreover, in the series on HCT-116 [1], the Activity entry was “Non-Toxic”. Moreover, the Tmax in series [20] was 10 min; in series [21], 5 min. In addition, the “fold change (FC)” value in the series on HCT-116 [23] is listed as 0.47. In the series on HCT-116 [25], this molecule returned an IC50 of 0.38 to 4.8 mM. Further, the Drug uptake in the series with Mus musculus [26] is 0.6 mmol/kg.
